Test system: MS2 coat protein
Assay: apparent Kd, MS2 coat protein; higher = weaker binding; RNA-MaP array; FMN 200 µM where present
How it was run: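 Green signal was scaled to red-channel RNA signal and control-cluster median Fmax, and the apparent Kd was taken as the median of filtered per-cluster binding-curve fits. The binding series used SNAP-549-labelled MS2 coat protein from 0.7 or 1.5 nM, doubling to 3 µM, on designs transcribed by stalled E. coli RNA polymerase on Illumina sequencing-chip clusters. Each series ran without and then with constant ligand in 100 mM Tris-HCl pH 7.5, 80 mM KCl, 4 mM MgCl2, BSA, DTT, yeast tRNA and Tween-20.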

[1] = designed as: OFF switch for flavin mononucleotide, no ligand
[2] = ligand present: flavin mononucleotide, designed as: OFF switch for flavin mononucleotide
[3] = designed as: ON switch for flavin mononucleotide, no ligand
[4] = ligand present: flavin mononucleotide, designed as: ON switch for flavin mononucleotide

Sequence | apparent Kd [1] | apparent Kd [2] | apparent Kd [3] | apparent Kd [4]
CUUUUGUGAGGAUAUUCGUAGUAGGGUCAUGGCACUAUUAUGGAGAAGGCACAUGAGGAUCACCCAUGUACCUU | 16.6 nM | 29.3 nM |  | 
CAGCGAAAGUAGAAGGCAGUACUGAUACAGUACUGAGGAUAUACAUGAGGAUCACCCAUGUCCUUCAGCUGGAAAUAAAUAAAA | 5.9 nM | 50.9 nM |  | 
AUAUCUUGUCGAGGAUAUGUUGUAUUGAUCUGAAAACAUGAGGAUCACCCAUGUAUACGGUGGGAACAGAAGGUGGAUGUAGAA | 318 nM | 356 nM |  | 
ACAUUAGUACCACAUGUAUUACAUGAGGAUCACCCAUGUUACUAGGAUAUGUAUUAGAAUUUACAACAGAAGGAGUUAUUAUGU | 17.2 nM | 17.1 nM |  | 
UAUGGUAAAGUCAGGAUAUACGUACAUCAUUCUAGGUAGAAGGGACAUGAGGAUCACCCAUGUAUGGUAGUGUU | 62.2 nM | 67.6 nM |  | 
GUUUUUUUUCAUGUACAUGAGGAACAUGAGGAUCACCCAUGUAGAAGGAAUUUUUUUAAGUUUAGUUAGGAUAUACAUAUAUUG | 54.2 nM | 33.9 nM |  | 
AACAGUAUAGGAUAUACAUGAGGAUCACCCAUGUGAGAAUUACGUGGCGUACCACGAAGUAGAAGGAUACUGGA | 38.6 nM | 168 nM |  | 
UUAAUUAAUUAAUUGCAGUUUACAUGAGGAUCACCCAUGUAUAAGGAUAUGCAGUGGAAUACACUGCAGAAGGUAUACAUCUGC | 19.5 nM | 35.2 nM |  | 
UGGUACAUGGGAGGAUAUGGGUUGUUAACAUGAGGAUCACCCAUGUUAUGCCGAAAGGCAAAGAACUAGAAGGCCCAUGUACCU |  |  | 21.9 nM | 16.4 nM
UUAAAUCAUGUAGGAUAUGCAUGGCGAAGCUACGCAGAAGGACAUGAGGAUCACCCAUGUUAUAGCUUCCAAGUUAGGAGGCAA | 85.7 nM | 191 nM |  | 
CUGGGUAAAAUGGGAGGUAGCUGGCAGGAUAUGACAUGAGGAUCACCCAUGUGGAGAUCUUGGGAUCAGAAGGGCCUGUGACCU | 205 nM | 119 nM |  | 
ACCUAUGAGGAGGAUAUACGGUGCGAAAGGAAGGUAGAAGGCUUCACAUGAGGAUCACCCAUGUCUAUAAGCGA | 30.9 nM | 29.5 nM |  | 
AGAAAACAUGAGGAUCACCCAUGUGAGGAUAUCGAUGUCCAAGGAAGGGUGCGGGACUCGAGAAGGCACUUGGA | 72.4 nM | 58.8 nM |  | 
ACCUCGUCAGGAUAUCCUAUUAAUUGUUUCAUAUUUACUAUGGAGAAGGGACAUGAGGAUCACCCAUGUUGGUC | 53.3 nM | 57.8 nM |  | 
CUAUGCGGAAUAGGAUAUUCAUUCAUGAGGAUAGAAGAAGGGUUACAUGAGGAUCACCCAUGUAUGCACAUGAGGAUCCCUUAG | 247 nM | 260 nM |  | 
GGAGCACACAUUAACAUGAGGAUCACCCAUGUCAAAAGACAUGAGGAUAUGGAUCCGAAAAGGAUCCAGAAGGCAUGGUUCUCC |  |  | 365 nM | 19.6 nM
AGCUGUGGCCGAGGAUAUCUAUCCAAUAAAACCGAAAUAUAAUCGGACAUGAGGAUCACCCAUGUAGAGAAGGCGGUCUCAGCA | 22.4 nM | 30.5 nM |  | 
CGAGCUCGUGUGAGGAUAUACCUAUGGAUACAUAGGUAGAAGGCACAUGAGGAUCACCCAUGUCCUAGAGCUCG | 92 nM | 679 nM |  | 
GGGUGACAUGAGGAUCACCCAUGUCAGGAUAUUGAGCUUGAGCUGAAAAGUUCGAGUUCGAGAAGGGACUGCCC | 52 nM | 229 nM |  | 
AUGCUGUCAGGAUAUCGUUAAUUUAGUUGUUUGUAUUAGUUCGAGAAGGGACAUGAGGAUCACCCAUGUAUGUA | 30.6 nM | 54.8 nM |  | 
AUUAUUUACAUAGGAUAUUGUUACAUGAGGAUCACCCAUGUUUUCAUGGUAUUAAUAUAUUAUUUCAAGAAGGAUGUUGUUACA |  |  | 32.2 nM | 19.6 nM
AUCAGCUCGUUAGGAUAUACGUCACUGCGUCAGCAGUGUGGUAAGAUCACAUGAGGAUCACCCAUGUAGAAGGGACGAGCUGAU | 12.8 nM | 94.2 nM |  | 
UGGUACUAGGGAGGAUAUGGGAAGAUACAUGAGGAUCACCCAUGUUCAAGAAUGCCGAGAGGCAACUAGAAGGCCCUAGUACCU |  |  | 928 nM | 46.2 nM
AGGCCGGGAGGAUAUCCAAUAUAUGACAUGAGGAUCACCCAUGUUUCCACUCGUACCUCCGGAGAAGGCCCGGCGA | 21.1 nM | 19.9 nM |  | 
UUUUAACAUGAGGAUCACCCAUGUGAGGAUAUCGAAAUUUAUAUUAAUAUUUAUUAAUCGAGAAGGCACAUUUU | 93.7 nM | 122 nM |  | 
GGGUACAUCGGAGGAUAUCAUGUAAAUACAUGAGGAUCACCCAUGUCGAUGGAGACAUCGGAGAUUGAGAAGGCCGAUGUUCCG |  |  | 202 nM | 9.84 nM
CUUUCGUGAGGAUAUCAGUAGUAAAAAUAUAAAAUUACUACUGAGAAGGCACAUGAGGAUCACCCAUGUUCCUC | 26 nM | 150 nM |  | 
UCGCUGCGAGGAUAUACGUGCGCGCGCGCGCGCGCGCGCGUACAUGAGGAUCACCCAUGUAGAAGGCGCUCUGC | 39.7 nM | 36.6 nM |  | 
